zfTRPN1 agonist – zebrafish TRPN1 (NompC) channel agonism | HEK293 zebrafish TRPN1-YFP, Fluo-8 calcium fluorescence; 100% = response to 87 µM carbachol | activation, % at 3 µM | hit rate 0.18% among 220,000;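 active = activation above its plate's cutoff, the mean activation of test wells on that plate plus 3 SD, cut at about 19% in these data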;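 also: 0% = DMSO alone and 100% = 87 µM carbachol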
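Assay system: Zebrafish TRPN1-YFP in HEK293 cells | Incubation: Dye loading 1 h at 37 °C, then 30 min room temperature | Measured by: Kinetic Fluo-8 fluorescence, ex 470-495, em 515-575 nm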
OXTR potentiator – human OXTR potentiation. hit rate 0.061% among 320,000. activation, % at 3 µM. CHO-OTR cells, Fluo-8 calcium fluorescence, potentiator mode; 0% = oxytocin EC15, 100% = EC100;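 active = activation above that plate's cutoff, the mean activation of tested compounds plus 3 SD, cut at about 6.6% in these data, passing the limit was not always enough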;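 also: 100% uses oxytocin at 75 nM as the full agonist control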
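Assay system: CHO cell line stably expressing human OTR | Also added: Oxytocin at about EC15, sub-maximal agonist stimulus | Times: Compound 6 min at room temperature before oxytocin, 100 s read | Measured by: Fluo-8 intracellular calcium fluorescence, ex 470-495, em 515-575 nm | Controls: EC15 oxytocin alone as 0%, 75 nM oxytocin as 100%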
OXTR ag – agonists of human oxytocin receptor; activation, % at 3 µM; CHO-OTR cells, Fluo-8 calcium fluorescence; normalized: DMSO 0%, oxytocin 100%; AID 2435; hit rate 0.32% among 320,000; P30559;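 active = activation above the mean of all tested compounds plus 3 SD, cutoff set per screening run, cut at about 20% in these data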;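 also: peak over basal fluorescence ratio from a 100 s FLIPR kinetic read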
TRPML3 ag – human mucolipin-3 channel agonism; HEK293 TRPML3-YFP, Fluo-8 calcium fluorescence; 100% = the carbachol control signal; activation, % at 3 µM; hit rate 0.29% among 220,000; AID 1448;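 active = activation above its plate's cutoff, the mean activation of the plate's test wells plus 3 SD, cut at about 12% in these data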;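 also: 0% = DMSO only wells and 100% = carbachol wells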
Target sequence (Q8TDD5 whole entry, looked up): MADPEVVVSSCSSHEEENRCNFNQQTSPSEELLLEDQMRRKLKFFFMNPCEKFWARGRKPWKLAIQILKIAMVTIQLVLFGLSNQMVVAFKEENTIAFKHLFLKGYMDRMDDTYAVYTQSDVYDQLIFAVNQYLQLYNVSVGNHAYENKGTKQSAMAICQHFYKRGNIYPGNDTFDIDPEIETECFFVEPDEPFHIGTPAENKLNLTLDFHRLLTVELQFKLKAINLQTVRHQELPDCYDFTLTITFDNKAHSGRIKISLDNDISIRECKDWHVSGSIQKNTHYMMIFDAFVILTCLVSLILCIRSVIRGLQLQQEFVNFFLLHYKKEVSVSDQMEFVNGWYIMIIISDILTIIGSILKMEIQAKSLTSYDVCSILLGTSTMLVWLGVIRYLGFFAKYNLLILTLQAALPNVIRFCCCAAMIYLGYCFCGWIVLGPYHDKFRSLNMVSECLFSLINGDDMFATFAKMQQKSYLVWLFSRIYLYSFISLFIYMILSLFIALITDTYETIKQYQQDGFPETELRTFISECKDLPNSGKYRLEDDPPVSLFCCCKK
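Test system: HEK293 cells stably carrying human TRPML3-YFP; Doses: single dose, 3 µM final nominal compound, 0.3% DMSO final; Schedule: dye loading 1 h 37 °C then 30 min ambient, 125 s read; Technique: Fluo-8 calcium fluorescence; Benchmarks: high control carbachol 87 µM, low control DMSO.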
V1R ag counter – activates human V1a receptor in oxytocin agonist counter-screen. P37288. CHO-V1R cells, Fluo-8 calcium fluorescence, agonist mode; 0% DMSO, 100% 3 nM vasopressin. activation, % at 3 µM. hit rate 0.25% among 320,000. AID 2797;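 active = activation above the mean activation of all tested compounds plus 3 SD, per screening run, cut at about 20% in these data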;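 also: signal is peak over basal fluorescence ratio across a 100 second FLIPR read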
OXTR agonist cf – confirmation of human oxytocin receptor agonists | shares compounds with OXTR ag | CHO-OTR cells, Fluo-8 calcium fluorescence, agonist | activation, % at 3 µM | hit rate 20% among 390;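 active = mean activation above about 20% derived from the earlier single-dose screen, limit read from the data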;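 also: peak over minimum fluorescence ratio per well during a 100 second FLIPR read; 0% = DMSO alone and 100% = oxytocin high control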
V1R ag counter 3x – activates V1a receptor in oxytocin agonist counter-screen. activation, % at 3 µM. shares compounds with OXTR ag. CHO-V1R cells, Fluo-8 calcium fluorescence. hit rate 10% among 390;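 active = mean activation over triplicate exceeds the hit threshold set in the earlier primary screen, cut at about 20% in these data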;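 also: peak over basal fluorescence ratio within a 100 second read; 0% = DMSO alone and 100% = 3 nM vasopressin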
OXTR pot confirm – human OXTR potentiation, confirmation; shares compounds with OXTR potentiator; CHO-OTR cells, Fluo-8 calcium fluorescence; scaled from low-dose to maximal oxytocin; activation, % at 3 µM; 180 tested, under 10 active; AID 434985;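 active = mean percent activation over triplicates above a cutoff set from solvent-only control plates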;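 also: compounds tested in the presence of an EC15 dose of oxytocin; 0% = EC15 oxytocin with DMSO and 100% = EC100 oxytocin with DMSO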
Starred values were filed as active, the others as inactive; . = not tested or not shown. This is a sample that favours compounds with a hit; in the whole collection about 0.58% have one here.

SMILES	zfTRPN1 agonist	OXTR potentiator	OXTR ag	TRPML3 ag	V1R ag counter	OXTR agonist cf	V1R ag counter 3x	others
CCOc1ccc(N=C2NC(=O)S/C2=C\c2ccc(Cl)cc2)cc1	2	-12	-1	1	1	.	.
CSc1ccc2c(c1)C(N1CCN(C)CC1)Cc1ccc(F)cc1S2 (configuration not stated)	.	-8	26*	.	10	4	1
COc1ccc(S(=O)(=O)N(C)c2ccc(C(=O)NCC3CCCO3)cc2)cc1OC (configuration not stated)	.	14*	2	.	1	.	.	OXTR pot confirm=-4
O=C1c2cccc3c(N4CCCCC4)ccc(c23)C(=O)N1c1ccc(Cl)cn1	6	.	.	6	.	.	.
CC(=O)Nc1ccc(NC(=O)C(C)OC(=O)/C(C#N)=C/c2ccc(N(C)C)cc2)cc1 (configuration not stated)	.	-23	20*	.	16	13	13
O=C(CN1C(=O)c2ccccc2S1(=O)=O)Nc1ccon1	.	-14	-1	.	2	.	.
CC1(c2nnc(-c3ccc(F)cc3)o2)CC(c2ccc([N+](=O)[O-])cc2)=NO1 (configuration not stated)	.	0	0	.	1	.	.
O=C(NCCCN1CCOCC1)C1CC(=O)N(CCc2ccccc2)C1 (configuration not stated)	-2	12*	1	1	1	.	.	OXTR pot confirm=-10
CCCN1C=CC(=CC=C(C#N)C#N)C=C1	2	-8	21*	1	14	23*	36*
COc1ccc(CNC(=O)CNC(=O)c2ccc(Br)o2)cc1OC	.	-6	0	.	2	.	.
Cc1c(Cl)cccc1NC(=S)NNc1ncc(C(F)(F)F)cc1Cl	5	-12	29*	2	16	7	7
COC(=O)C1=C(C)N(Cc2ccccc2)C(=NCc2cccc(Cl)c2)N[C@H]1c1cccc(F)c1	.	-10	22*	.	13	12	6
O=C(Nc1nnc(SCc2ccc(F)cc2)s1)c1ccc2c(c1)C(=O)N(c1ccccc1Cl)C2=O	0	-7	0	1	0	.	.
CCOC(=O)Cc1cnc(NC(=O)Cn2nnc(-c3ccc(OCC)cc3)n2)s1	4	-22	19	6	18	.	.
CCN(CC)S(=O)(=O)c1ccc(C)c(NC(=O)c2cc(C)oc2C)c1	-2	13*	0	0	-1	.	.	OXTR pot confirm=-6
CCOC(=O)c1c(CSC(=N)N)n(C)c2cc(Br)c(OC(C)=O)cc12	1	-9	-1	1	0	.	.
COc1cccc(CNCc2ccc(OC)cc2OC)c1	.	-1	2	.	3	.	.
Cc1cccc(NC(=O)C2(c3ccc([N+](=O)[O-])cc3)CCCC2)c1	8	-25	22*	2	17	7	3
CC(=O)Nc1ccc(S(=O)(=O)N(C)CC(=O)N/N=C/c2cccc(O)c2)cc1	3	15*	1	1	-1	.	.	OXTR pot confirm=-3
Cc1cc(S(=O)(=O)N2CCCC(C(=O)Nc3ccc(C(=O)O)cc3)C2)ccc1Cl (configuration not stated)	-1	-5	0	0	0	.	.
N#Cc1cn(-c2ccccc2)nc1-c1ccco1	-1	13*	-2	0	-2	.	.	OXTR pot confirm=-3
O=C(Nc1cc(S(=O)(=O)N2CCCCC2)ccc1N1CCCCC1)C1CC1	-1	-2	-2	0	-1	.	.
O=C(Nc1cccc([N+](=O)[O-])c1)c1cc2ccccc2cc1O	27*	-9	25*	17*	14	16	13
COc1ccc(CNc2ncnc3c2[nH]c2cc(OC)c(OC)cc23)cc1	4	-12	1	3	1	.	.
CCCCN(CCCC)c1ccc(C(=O)c2ccccc2C(=O)O)c(O)c1	2	-12	34*	1	16	4	3
SMILES	zfTRPN1 agonist	OXTR potentiator	OXTR ag	TRPML3 ag	V1R ag counter	OXTR agonist cf	V1R ag counter 3x	others
CSC1=NSC2=NC(=O)/C(=C\c3coc4ccccc4c3=O)C(=N)N12	29*	-11	26*	15*	18	329*	488*
Cc1c(NC(=S)NC(=O)c2sc3ccccc3c2Cl)cccc1C(=O)O	1	-12	-1	1	0	.	.
COc1ccc(/C=C(/NC(=O)c2ccccc2)C(=O)N2CCCC2)cc1OC	.	-13	28*	.	2	1	0
CCc1ccc(OC(C)C(=O)Nc2ccc(S(=O)(=O)Nc3nccs3)cc2)cc1 (configuration not stated)	.	-14	20*	.	10	5	8
COc1cc(C)c(/C=C(\C#N)C(=O)Nc2cccc(C)c2)cc1C(C)C	0	-12	-1	1	0	.	.
O=C(NCSc1ccnc(SCNC(=O)c2ccc(F)cc2)n1)c1ccc(F)cc1	0	-5	0	1	0	.	.
Cn1cccc1P(=O)(c1cccn1C)c1cccn1C	0	-13	31*	0	0	1	1
O=C(c1ccc(S(=O)(=O)Nc2ccc(F)cc2)cc1)N1CCN(c2ccccn2)CC1	10	-16	21*	6	13	14	12
CCOC(=O)N1CCC(NC(=O)CCC(=O)N2CC(C)Oc3ccc(Cl)cc32)CC1 (configuration not stated)	0	-8	-2	0	1	.	.
COc1ccc(CN2CCN(CC(O)Cn3c4ccccc4c4ccccc43)CC2)cc1 (configuration not stated)	1	-18	24*	2	12	8	4
C=CCn1c(SCCCC)nc(O)cc1=O	1	-9	33*	0	3	1	0
CCOC(=O)NC(NCc1ccccc1Cl)(C(F)(F)F)C(F)(F)F	0	-16	-3	1	-1	.	.
O=C(Nc1nc(-c2ccc(S(=O)(=O)N3CCOCC3)cc2)cs1)c1ccccc1	7	-16	10	1	5	.	.
Cc1ccc(S(=O)(=O)N2CCC(=O)N(C(COCc3ccccc3)C(C)C)CC2)cc1 (configuration not stated)	1	-5	-2	1	-1	.	.
CCOC(=O)CC1C(=O)NCCN1C(=O)c1cc2c(=O)n3cccc(C)c3nc2s1 (configuration not stated)	1	-5	-1	0	1	.	.
Cc1cccc(OCC(=O)Nc2ccncc2)c1C	.	-25	20*	.	14	10	9
COC(=O)CSc1[nH]c2ccc(F)cc2c1[N+](=O)[O-]	3	9.0*	0	1	0	.	.	OXTR pot confirm=-1
